# Source: PubChem BioAssay
# In the library only some 3.1% were active in any assay of this set; here they are far more common.
# HSF1 activator = increases HSF-1 driven luciferase reporter signal | activation, % at 9 µM | AID 504408 | 300,000 tested, 1.7% active | NIH3T3-HGL HSF-1 luciferase reporter, MG132, 8 h; 100% = twice DMSO control signal;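 active means mean replicate activation of at least 50% with a set share of replicates each reaching 50%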;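 further: 0% = median of the neutral control wells and 100% = twice that signal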
# HSP90 refold inh = HSP90 refolding inhibition in rabbit reticulocyte lysate; luciferase refolding luminescence, 3 h; inhibition, % at 5.6 µM; 290,000 tested, 0.91% active; AID 1789;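 active means inhibition above the screen-wide mean plus 3 SD, computed separately per campaign, cut at about 16% in these data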;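 further: 0% = DMSO wells and 100% = 60 µM geldanamycin wells; inhibitors lower the luminescence because luciferase stays unfolded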
# Hsp70 act = switches on Hsp70 transcription; HeLa Hsp70 promoter luciferase reporter, luminescence; scaled: vehicle 0, proteasome-inhibitor control 100%; activation, % at 10 µM; 200,000 tested, 0.04% active; AID 1203;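 active means activation above the mean across all tested compounds plus 3 SD, cutoff set per campaign, cut at about 5.5% in these data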;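 further: 100% = MG132 at 30 µM as the positive control and 0% = DMSO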
# HSF1 inhib = HSF1 inhibition. 300,000 tested, 0.77% active. NIH3T3-HGL HSE-luciferase, MG132-induced, luminescence 8 h; stronger effect = lower value. activity change, negative = inhibition, % at 7.5 µM (by protocol);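 active means more than half of replicate wells show activity change below -50%, luminescence cut by over half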;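 further: luciferase reports HSF-1 transcriptional activity via heat shock element; 0% = median of DMSO wells and -100% = zero luminescence signal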
# Tb hexokinase = T. brucei hexokinase 1 inhibition; recombinant TbHK1, G6PDH-coupled NADH A340; inhibition, % at 10 µM; 220,000 tested, 0.11% active; AID 1430;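 active means inhibition of 50% or more in the single-dose primary screen; inactive means inhibition below 50%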
# HKDC1 inhibitor = inhibitors of human hexokinase HKDC1. Q2TB90. recombinant HKDC1, G6PDH/diaphorase resazurin coupled fluorescence. inhibition, % at 20 µM. 340,000 tested, 0.16% active;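 active means inhibition above about 35% when tested at 20 µM, limit read from the data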;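 further: plate controls were DMSO wells with enzyme for no effect and DMSO wells lacking enzyme for full effect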
# Target sequence (Q2TB90 whole entry, looked up): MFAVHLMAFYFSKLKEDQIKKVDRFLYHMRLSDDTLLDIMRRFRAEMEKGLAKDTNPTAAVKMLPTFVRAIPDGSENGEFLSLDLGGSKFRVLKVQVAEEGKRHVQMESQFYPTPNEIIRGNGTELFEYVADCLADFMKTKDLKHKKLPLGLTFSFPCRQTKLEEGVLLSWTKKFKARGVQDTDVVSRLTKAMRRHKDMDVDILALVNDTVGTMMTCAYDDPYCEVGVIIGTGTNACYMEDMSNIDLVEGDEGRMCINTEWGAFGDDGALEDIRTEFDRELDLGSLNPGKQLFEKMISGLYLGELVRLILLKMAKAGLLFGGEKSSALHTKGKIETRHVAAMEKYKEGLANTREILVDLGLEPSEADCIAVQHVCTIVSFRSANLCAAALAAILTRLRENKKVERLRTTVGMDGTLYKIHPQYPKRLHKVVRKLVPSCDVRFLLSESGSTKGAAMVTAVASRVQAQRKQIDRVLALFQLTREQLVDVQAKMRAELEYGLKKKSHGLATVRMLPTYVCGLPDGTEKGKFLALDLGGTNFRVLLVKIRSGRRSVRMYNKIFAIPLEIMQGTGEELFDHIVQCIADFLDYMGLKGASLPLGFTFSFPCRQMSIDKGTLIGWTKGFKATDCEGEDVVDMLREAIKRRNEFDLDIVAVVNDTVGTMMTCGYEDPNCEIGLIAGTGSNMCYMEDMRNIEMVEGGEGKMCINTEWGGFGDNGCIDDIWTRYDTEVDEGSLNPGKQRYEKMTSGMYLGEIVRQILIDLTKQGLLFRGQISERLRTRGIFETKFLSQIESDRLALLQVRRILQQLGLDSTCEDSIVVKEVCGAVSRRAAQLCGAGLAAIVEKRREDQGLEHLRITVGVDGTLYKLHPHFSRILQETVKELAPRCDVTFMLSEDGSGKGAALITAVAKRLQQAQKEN
#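 System: Recombinant HKDC1 hexokinase | Amount: HKDC1 at 5 µg/mL | Reagent: Glucose with 1 mM ATP | Doses: Single 20 µM dose | Incubation: Reaction time 90 min, room temperature, protected from light | Signal: Coupled resazurin fluorescence, excitation 525 nm, emission 613 nm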
# * = called active by the depositor; / = no result shown.
SMILES,HSF1 activator,HSP90 refold inh,Hsp70 act,HSF1 inhib,Tb hexokinase,HKDC1 inhibitor
NC(=O)c1nn(-c2ccccc2)nc1NC(=O)CN1CCCCC1,53*,5,0,16,-1,2
CSc1ccccc1C(=O)Nc1ncc(C)s1,12,5,0,13,-13,-3
CCCc1cc(=O)n2nc(N3CCC(C(=O)NCc4ccc(C)o4)CC3)sc2n1,-52,3,/,-38,/,-6
COc1ccc(C(=O)Nc2nc3ccccc3s2)c(OC)c1,-93,91*,/,-93*,/,3
Oc1ccc(Cl)cc1/C=C/c1ccc2cccc(O)c2n1,58*,0,0,29,9,-8
COc1ccc(C(=O)CC(=O)C(=O)Nc2cc(OC)c(OC)c(OC)c2)cc1,77*,0,/,43,/,-3
Cc1cc2oc(=O)cc(Cn3ncc(Cl)c(Cl)c3=O)c2cc1Cl,81*,1,0,55,1,10
O=C(Nc1cc(C(=O)N2CCN(c3ccccc3O)CC2)ccc1Cl)c1cccs1,1,/,/,-3,/,5
Cc1ccccc1NS(=O)(=O)c1ccc2c(c1)NC(=O)CO2,61*,4,0,8,-3,-3
O=C(Nc1ccc(Cl)cc1)C1=Cc2cc(Cl)ccc2OC1,-9,3,0,-14,0,-7
O=S(=O)(c1ccccc1)C1CC1(c1ccccc1)c1ccccc1 (centres undefined),0,/,/,0,/,1
CCSc1nc(-c2ccccc2)nc(C(Cl)Cl)n1,57*,-2,0,42,-1,1
CN(c1ccccc1)c1nc(N)c(C#N)c(CC#N)c1C#N,69*,3,0,47,-33,-3
Nc1nnnn1CC(=O)N/N=C/c1ccccn1,98*,-3,/,48,-2,-2
O=C(Nc1ccc(S(=O)(=O)N2CCOCC2)cc1)c1ccccc1F,-8,-4,/,5,/,-6
CCCC(=O)OCCNc1cc(Sc2nccn2C)c2nonc2c1[N+](=O)[O-],290*,2,0,234,20,7
COc1ccc(N(C)C(=O)c2ccc(NC(=O)CCS(=O)(=O)c3cccs3)cc2)cc1,17,4,/,-5,/,-1
CC(=O)Nc1cccc(NC(=O)CSc2nccn2Cc2ccccc2)c1,0,1,/,-3,/,-7
C/C=C1\COC(C(=O)NCc2ccccc2)(C(F)(F)F)C=C1C=C1CCCCC1 (centres undefined),71*,/,/,53,/,2
CC1CCCCN1C(=O)c1ccc(Br)o1 (centres undefined),-17,1,/,-3,/,-3
COc1ccc(CNC(=O)c2cnc3scc(C)n3c2=O)cc1,-78,-4,0,-70*,-34,5
CN(C)S(=O)(=O)N1CCC(Oc2cccc(C(=O)NC3CCOC3)c2)CC1 (centres undefined),-4,-2,/,1,/,-9
O=C(Nc1cccc(C(=O)N2CCCCC2)c1)c1ccccc1Br,6,1,/,-4,/,4
CCCCC(=O)OCC(=O)c1[nH]c(C)c(C(=O)OCC)c1C,76*,3,-1,37,0,-9
CC(C)(C)C(CN1CCCC1)OC(=O)c1ccccc1 (centres undefined),-84,-2,/,-80*,/,-4
SMILES,HSF1 activator,HSP90 refold inh,Hsp70 act,HSF1 inhib,Tb hexokinase,HKDC1 inhibitor
COC(=O)/C=C/c1ccc2c(c1)OCO2,-8,-1,1,-4,-30,14
CN1/C(=C/C(=O)c2nc(S(C)(=O)=O)ncc2Cl)C(C)(C)c2ccccc21,-92,1,0,-92*,-13,12
CCOc1ccc2nc(COC(=O)c3cccs3)c(C(=O)c3ccccc3)[n+]([O-])c2c1,-20,0,0,-16,-1,-4
Cc1cnc(NC(=O)c2cc3ccccc3o2)s1,41,38*,0,11,-18,-3
N#CC1(NC(=O)COC(=O)C2CCN(S(=O)(=O)c3ccc4c(c3)OCCO4)CC2)CCCCC1,/,/,/,/,/,-1
O=C(Nc1ccc(C(=O)N2CCOCC2)cc1)c1cnn2c(C(F)F)cc(-c3ccccc3)nc12,54*,2,0,13,-19,-1
CCOc1ccc(S(=O)(=O)N2CCN(C(=O)CN3C(=O)NC(C)(C)C3=O)CC2)cc1,/,/,/,/,/,-2
CCOC(=O)c1cc(-c2ccccc2)n(Cc2cc(CC)no2)n1,-14,/,/,-7,/,-3
CCCN(C(=O)COc1ccc(C(C)=O)cc1OC)C1CCS(=O)(=O)C1 (centres undefined),/,/,/,/,/,-5
O=C(CNC(=O)c1ccc2c(c1)OCO2)N/N=C(Br)/C=C/c1ccccc1,66*,1,0,34,-3,-6
COc1cc(C(=O)N2CCN(S(=O)(=O)c3ccc(C)cc3)CC2)ccc1OCC(=O)N1CCOCC1,/,/,/,/,/,-7
COC(=O)c1ccc(-c2nc3cc(Cl)c(N)cc3s2)cc1,-65,9,0,-57*,-14,10
O=C(Cc1ccccc1)Nc1ccc2c(c1)OC1(CCCC1)O2,/,/,/,/,/,1
O=C(Nc1ccc2nc3n(c(=O)c2c1)CCCCC3)c1ccccc1[N+](=O)[O-],43,-3,/,25,/,0
O=C(Nc1nc2ccccc2s1)Nc1ccc(F)cc1F,50*,0,/,36,/,-7
CCOc1cc(/C=N/O)ccc1OCc1ccc(C)cc1,33,-4,0,38,38,-6
CCCCCCC(=O)c1c(C)[nH]c(C(=O)OCC)c1C,53*,-2,1,29,-5,0
CCN1C/C(=C\c2cccc([N+](=O)[O-])c2)C(=O)/C(=C/c2cccc([N+](=O)[O-])c2)C1,/,2,0,/,15,43*
Cc1ccc(S(=O)(=O)n2ccc(=O)[nH]2)cc1,-76,7,0,-68*,6,0
CSc1sc(C(=O)OC(C)C)c2c1C(=O)CC(C)(C)C2,53*,0,/,30,-9,3
CC(=O)c1cccc(NC(=O)c2cc(-c3ccco3)on2)c1,5,5,/,21,/,-2
CCOC(=O)C1CCN(C(=O)c2cc3c(ccc4ccccc43)o2)CC1,77*,-2,/,52,/,3
O=C1CC(NNc2nc3ccccc3s2)C(=O)N1c1ccc(F)cc1 (centres undefined),41,4,/,32,-3,-3
CCOc1ccc(S(=O)(=O)NNC(=S)Nc2ccc(Br)cc2)cc1,113*,2,0,87,27,-13
COc1ccc(-c2csc(Nc3cccc(C)n3)n2)cc1,37,-1,/,20,/,-2
